Test results taken from ChEMBL document CHEMBL4689842, “EUbOPEN Chemogenomics Library wave 1” (2021).

System: HEK-293T
Test: Multiplex assay against HEK293T;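 as to Population Tubulin-Different-Phenotype (%): share of the cells with healthy nuclei that show this phenotype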
Assay type: toxicity, cell-based
Settings: human
Procedure, shortened: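 Per cents of healthy-nucleus cells form the tubulin, mitochondrial-mass and membrane-permeability phenotype values. Live cells were stained at seeding with Hoechst33342, BioTracker Green Microtubule Cytoskeleton Dye, MitoTracker Red and Annexin V Alexa Fluor 680. After compound addition they were imaged on a CQ1 microscope at 37°C and 5% CO2, and CellPathfinder machine-learning gating split them into Hoechst high-intensity objects or normal cells, normal cells into healthy, pyknosed or fragmented nuclei, and pyknosed cells into mitotic or apoptotic.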

[1] = 12 h, 1 µM, compound concentration 1 uM, replicate 1
[2] = 12 h, 1 µM, compound concentration 1 uM, replicate 2
[3] = 12 h, 10 µM, compound concentration 10 uM, replicate 1
[4] = 12 h, 10 µM, compound concentration 10 uM, replicate 2
[5] = 24 h, 1 µM, compound concentration 1 uM, replicate 1
[6] = 24 h, 1 µM, compound concentration 1 uM, replicate 2
[7] = 24 h, 10 µM, compound concentration 10 uM, replicate 1
[8] = 24 h, 10 µM, compound concentration 10 uM, replicate 2
[9] = 48 h, 1 µM, compound concentration 1 uM, replicate 1
[10] = 48 h, 1 µM, compound concentration 1 uM, replicate 2
[11] = 48 h, 10 µM, compound concentration 10 uM, replicate 1
[12] = 48 h, 10 µM, compound concentration 10 uM, replicate 2

Cn1cc(-c2[nH]c3cc(NC(=O)[C@H](N)C4CCCCC4)cc4c3c2C=NNC4=O)cn1
Population Apoptotic (%) [1]: 40%
Population Fragmented Nuclei (%) [1]: 10%
Population Healthy Nuclei (%) [1]: 26%
Population Hoechst High Intensity Objects (%) [1]: 14%
Population Membrane Permeable-Phenotype (%) [1]: 10%
Population Mitochondria Different-Phenotype (%) [1]: 71%
Population Mitotic Cells (%) [1]: 60%
Population Normal (%) [1]: 85%
Population Pyknosed Nuclei (%) [1]: 62%
Population Tubulin-Different-Phenotype (%) [1]: 42%
Total Cell Count [1]: 344
Population Apoptotic (%) [2]: 17%
Population Fragmented Nuclei (%) [2]: 6%
Population Healthy Nuclei (%) [2]: 28%
Population Hoechst High Intensity Objects (%) [2]: 6%
Population Membrane Permeable-Phenotype (%) [2]: 11%
Population Mitochondria Different-Phenotype (%) [2]: 7%
Population Mitotic Cells (%) [2]: 82%
Population Normal (%) [2]: 93%
Population Pyknosed Nuclei (%) [2]: 65%
Population Tubulin-Different-Phenotype (%) [2]: 25%
Total Cell Count [2]: 259
Population Apoptotic (%) [3]: 64%
Population Fragmented Nuclei (%) [3]: 15%
Population Healthy Nuclei (%) [3]: 24%
Population Hoechst High Intensity Objects (%) [3]: 17%
Population Membrane Permeable-Phenotype (%) [3]: 10%
Population Mitochondria Different-Phenotype (%) [3]: 82%
Population Mitotic Cells (%) [3]: 35%
Population Normal (%) [3]: 82%
Population Pyknosed Nuclei (%) [3]: 60%
Population Tubulin-Different-Phenotype (%) [3]: 62%
Total Cell Count [3]: 329
Population Apoptotic (%) [4]: 42%
Population Fragmented Nuclei (%) [4]: 6%
Population Healthy Nuclei (%) [4]: 17%
Population Hoechst High Intensity Objects (%) [4]: 6%
Population Membrane Permeable-Phenotype (%) [4]: 6%
Population Mitochondria Different-Phenotype (%) [4]: 46%
Population Mitotic Cells (%) [4]: 57%
Population Normal (%) [4]: 93%
Population Pyknosed Nuclei (%) [4]: 75%
Population Tubulin-Different-Phenotype (%) [4]: 66%
Total Cell Count [4]: 180
Population Apoptotic (%) [5]: 41%
Population Fragmented Nuclei (%) [5]: 13%
Population Healthy Nuclei (%) [5]: 20%
Population Hoechst High Intensity Objects (%) [5]: 19%
Population Membrane Permeable-Phenotype (%) [5]: 5%
Population Mitochondria Different-Phenotype (%) [5]: 62%
Population Mitotic Cells (%) [5]: 58%
Population Normal (%) [5]: 80%
Population Pyknosed Nuclei (%) [5]: 65%
Population Tubulin-Different-Phenotype (%) [5]: 68%
Total Cell Count [5]: 330
Population Apoptotic (%) [6]: 40%
Population Fragmented Nuclei (%) [6]: 6%
Population Healthy Nuclei (%) [6]: 26%
Population Hoechst High Intensity Objects (%) [6]: 9%
Population Membrane Permeable-Phenotype (%) [6]: 14%
Population Mitochondria Different-Phenotype (%) [6]: 19%
Population Mitotic Cells (%) [6]: 59%
Population Normal (%) [6]: 90%
Population Pyknosed Nuclei (%) [6]: 67%
Population Tubulin-Different-Phenotype (%) [6]: 53%
Total Cell Count [6]: 263
Population Apoptotic (%) [7]: 74%
Population Fragmented Nuclei (%) [7]: 17%
Population Healthy Nuclei (%) [7]: 13%
Population Hoechst High Intensity Objects (%) [7]: 17%
Population Membrane Permeable-Phenotype (%) [7]: 14%
Population Mitochondria Different-Phenotype (%) [7]: 97%
Population Mitotic Cells (%) [7]: 25%
Population Normal (%) [7]: 82%
Population Pyknosed Nuclei (%) [7]: 69%
Population Tubulin-Different-Phenotype (%) [7]: 82%
Total Cell Count [7]: 311
Population Apoptotic (%) [8]: 72%
Population Fragmented Nuclei (%) [8]: 6%
Population Healthy Nuclei (%) [8]: 6%
Population Hoechst High Intensity Objects (%) [8]: 12%
Population Membrane Permeable-Phenotype (%) [8]: 0%
Population Mitochondria Different-Phenotype (%) [8]: 70%
Population Mitotic Cells (%) [8]: 27%
Population Normal (%) [8]: 87%
Population Pyknosed Nuclei (%) [8]: 86%
Population Tubulin-Different-Phenotype (%) [8]: 70%
Total Cell Count [8]: 175
Population Apoptotic (%) [9]: 36%
Population Fragmented Nuclei (%) [9]: 22%
Population Healthy Nuclei (%) [9]: 5%
Population Hoechst High Intensity Objects (%) [9]: 23%
Population Membrane Permeable-Phenotype (%) [9]: 6%
Population Mitochondria Different-Phenotype (%) [9]: 46%
Population Mitotic Cells (%) [9]: 63%
Population Normal (%) [9]: 76%
Population Pyknosed Nuclei (%) [9]: 71%
Population Tubulin-Different-Phenotype (%) [9]: 60%
Total Cell Count [9]: 373
Population Apoptotic (%) [10]: 52%
Population Fragmented Nuclei (%) [10]: 10%
Population Healthy Nuclei (%) [10]: 14%
Population Hoechst High Intensity Objects (%) [10]: 17%
Population Membrane Permeable-Phenotype (%) [10]: 17%
Population Mitochondria Different-Phenotype (%) [10]: 20%
Population Mitotic Cells (%) [10]: 47%
Population Normal (%) [10]: 82%
Population Pyknosed Nuclei (%) [10]: 75%
Population Tubulin-Different-Phenotype (%) [10]: 64%
Total Cell Count [10]: 278
Population Apoptotic (%) [11]: 72%
Population Fragmented Nuclei (%) [11]: 20%
Population Healthy Nuclei (%) [11]: 3%
Population Hoechst High Intensity Objects (%) [11]: 20%
Population Membrane Permeable-Phenotype (%) [11]: 11%
Population Mitochondria Different-Phenotype (%) [11]: 77%
Population Mitotic Cells (%) [11]: 27%
Population Normal (%) [11]: 79%
Population Pyknosed Nuclei (%) [11]: 76%
Population Tubulin-Different-Phenotype (%) [11]: 66%
Total Cell Count [11]: 331
Population Apoptotic (%) [12]: 89%
Population Fragmented Nuclei (%) [12]: 5%
Population Healthy Nuclei (%) [12]: 1%
Population Hoechst High Intensity Objects (%) [12]: 15%
Population Membrane Permeable-Phenotype (%) [12]: 0%
Population Mitochondria Different-Phenotype (%) [12]: 66%
Population Mitotic Cells (%) [12]: 10%
Population Normal (%) [12]: 84%
Population Pyknosed Nuclei (%) [12]: 92%
Total Cell Count [12]: 179
